Results from ChEMBL document CHEMBL1135354, “Synthesis and activity of a novel class of tribasic macrocyclic antibiotics: the triamilides” (2002).
Converted amounts (≈) assume the structure as drawn.

How the values were obtained:
Type in all cases: functional
[1] = tested on: Pasteurella multocida; experiment: Effective dose required to inhibit Pasteurella multocida infection model in mouse by subcutaneous administration; details: Pasteurella multocida, sc; read-out: ED50
Method in brief: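 Mice infected intranasally with P. multocida (respiratory disease model); drug given subcutaneously 0.5 h post-infection at 5–80 mg/kg. ED50 derived from number of surviving mice 4 days after infection.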

[2] = tested on: Pasteurella multocida; experiment: Minimum inhibitory concentration required to inhibit growth of Pasteurella multocida in vitro by microdilution method.
Method in brief: (§1)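 Broth microdilution per NCCLS; E. coli 51A0150 (poultry lung) and P. multocida 59A0067 (turkey). Overnight BHI plate colonies suspended in saline to OD625 0.09 (0.5 McFarland), diluted 1:100 in BHI broth; final ~5×10^5 cfu/mL against 2-fold serial dilutions in BHI broth.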

[3] = tested on: Escherichia coli; experiment: In vitro minimum inhibitory concentration required to inhibit growth of Escherichia coli.; details: Escherichia coli; method in brief: as §1

For CC[C@H]1OC(=O)[C@H](C)[C@@H](O[C@H]2C[C@@](C)(OC)[C@@](O)(CN(C)CC)[C@H](C)O2)[C@H](C)[C@@H](O[C@@H]2O[C@H](C)C[C@H](N(C)C)[C@H]2O)[C@](C)(O)C[C@@H](C)CN[C@H](C)[C@@H](O)[C@]1(C)O (stereo in doubt; 10g), the ED50 [1] was less than 5 mg/kg, the MIC [2] was 0.1 µg/mL (≈ 0.124 µM) and the MIC [3] was 0.39 µg/mL (≈ 0.484 µM).
